# From PubChem BioAssay
# UCH37 inh = blocks the human deubiquitinase UCH37 | Q9Y5K5 | purified proteasome/UCH37, Ub-AMC cleavage fluorescence | inhibition, % (concentration not given with the values) | actives 0.33% (n = 330,000);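 active = mean inhibition over replicate wells above about 20%, limit read from the data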;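 note: 0% = compound-free wells with enzyme and 100% = wells lacking proteasome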
# Target sequence (Q9Y5K5 whole entry, looked up): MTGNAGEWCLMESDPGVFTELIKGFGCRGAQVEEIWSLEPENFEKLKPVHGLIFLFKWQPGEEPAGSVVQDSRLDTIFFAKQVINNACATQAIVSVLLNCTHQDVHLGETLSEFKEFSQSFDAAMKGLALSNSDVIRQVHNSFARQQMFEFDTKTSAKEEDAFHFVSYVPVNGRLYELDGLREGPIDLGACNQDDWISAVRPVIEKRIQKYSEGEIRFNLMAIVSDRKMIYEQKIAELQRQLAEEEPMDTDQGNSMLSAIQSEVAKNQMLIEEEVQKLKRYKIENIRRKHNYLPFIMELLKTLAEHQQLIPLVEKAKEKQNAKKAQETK
#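 Material: human UCH37 enzyme supplied as purified proteasome complex. Measure: % inhibition of Ub-AMC cleavage fluorescence. Medium: pH 7.4 Tris-HCl (50 mM) with ovalbumin, ATP-MgCl2, DTT. Times: 30 min preincubation with enzyme, 25 min cleavage at room temperature. Detection: AMC fluorescence intensity at 355/460 nm.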
# ATG4B inh = inhibitors of human ATG4B cysteine protease. Q9Y4P1. actives 0.51% (n = 340,000). inhibition, % at 8.33 µM. ATG4B cleavage of LC3-PLA2, NBD-HPC fluorescence, 1 h; in the data active = inhibition above about 40%
# SENP1 FRET inh = blocks the human SENP1 SUMO protease catalytic domain. actives 0.21% (n = 360,000). Q9P0U3. inhibition, % at 10 µM. recombinant SENP1 catalytic domain, CyPet-SUMO1-YPet FRET cleavage. AID 624204;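 active = inhibition at least 30% at 10 µM, raw YFP signal under a set limit, fluorescence ratio 0.5 to 1.5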;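 note: 0% = enzyme with DMSO and 100% = no enzyme wells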
#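 material = recombinant human SENP1 catalytic domain, His6-tagged | quantity = 20 pM enzyme | reagent = 25 nM SUMO1 FRET substrate | compound dosing = 10 µM single point, 0.5% DMSO | timing = 50 min enzyme reaction, room temperature, light-protected | detection = FRET, CFP and YFP emission | control set = no-enzyme low, enzyme-DMSO high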
# NadD inh = inhibitors of Staphylococcus aureus NadD; purified NadD enzyme, colorimetric absorbance read-out; inhibition, % at 20 µM; actives 0.78% (n = 360,000); in the data active = inhibition above about 26%
# NR3A LBD binder = NR3A (human) ligand-binding domain modulation | Tm shift relative to glycine control, % at 25 µM | actives 2.5% (n = 340,000) | NR3A LBD differential scanning fluorimetry, Tm shift; 0% = protein alone, 100% = glycine-bound protein | AID 1259313;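 active = melting temperature shift of at least 10% of the positive control shift, at one fixed dose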
# ATG4B confirm = ATG4B (human) inhibition, single-dose confirmed; ATG4B protease fluorescent substrate cleavage assay; AID 504757; inhibition, % at 8.33 µM; shares compounds with ATG4B inh; actives 92% (n = 320); in the data active = inhibition above about 39%
# PLA2 ctr = inhibits human PLA2, flagging false ATG4B inhibitors | shares compounds with ATG4B inh | purified PLA2, NBD-C6-HPC fluorescence, 45 min | inhibition, % at 8.33 µM | actives 66% (n = 1,600) | AID 588402; in the data active = inhibition above about 50%
# Target sequence (P04054 whole entry, looked up): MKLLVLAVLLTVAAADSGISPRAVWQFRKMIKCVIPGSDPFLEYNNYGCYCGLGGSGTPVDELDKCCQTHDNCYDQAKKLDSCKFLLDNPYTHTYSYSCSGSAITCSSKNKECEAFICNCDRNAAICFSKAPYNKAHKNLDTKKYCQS
# UCH37 reconfirm = reconfirmed inhibitor of human deubiquitinase UCH37; shares compounds with UCH37 inh; Proteasome-bound UCH37, Ub-AMC cleavage fluorescence; inhibition, % at 20 µM; actives 27% (n = 480); AID 624100;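 active = average inhibition over replicates above about 50%, so the earlier screening hit is confirmed, limit read from the data; inactive = the rest, counted as false positives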;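 note: based on cleavage rate fitted by regression over a 30 min kinetic read; 0% = proteasome plus Ub-AMC and 100% = Ub-AMC without proteasome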
# NadD inh conf = confirmation of Staphylococcus aureus NadD inhibitors; purified S. aureus NadD, colorimetric enzyme assay; actives 13% (n = 2,000); inhibition, % at 20 µM; shares compounds with NadD inh; in the data active = inhibition mostly above about 42%, no sharp cut-off; inactive = mostly below about 42%
# An asterisk follows results filed as active; . = not tested or not shown. This is a sample that favours compounds with a hit; in the whole collection about 3.6% have one here.
SMILES,UCH37 inh,ATG4B inh,SENP1 FRET inh,NadD inh,NR3A LBD binder,UCH37 reconfirm,others
O=c1[nH]c2ccccc2n1C1CCN(C(c2nnnn2Cc2ccccc2)C2CC2)CC1 (stereo unspecified),.,.,3,-4,.,.,
CCn1c(O)c(C=Nc2ccc(S(N)(=O)=O)cc2)c(=O)n(CC)c1=S,8,0,-13,1,-5,.,
CC(C)C(=O)N1CCN(c2ccc(NC(=O)c3ccc4c(c3)OCCO4)cc2Cl)CC1,1,-9,2,-4,-2,.,
Cc1nc2c(=O)n(C)c(=O)nc-2n(C)n1,100*,82*,49*,-3,1,100*,ATG4B confirm=25;PLA2 ctr=-9
COc1ccc(-n2c(CN3CCOCC3)nc3ccccc3c2=O)c(OC)c1,1,-3,-13,1,-1,.,
O=C(O)CC1OCC=C2CN3CCC45C6=CC(=O)C(=O)C([N+](=O)[O-])=C6NC4C1C2CC35 (stereo unspecified),97*,7,19,22,-4,97*,
CCOC(=O)C(=NNc1ccccc1)N1CC1,10,.,.,.,.,.,
COC(=O)C1=C(c2cccc(C#N)c2)C[C@@H]2CC[C@H]1N2C(=O)NCCOc1ccccc1,0,-11,0,-1,-4,.,
O=C1NC(=O)N(CCNc2ncc(C(F)(F)F)cc2Cl)C(=O)C1C=NOCc1c(F)cccc1Cl (stereo unspecified),-3,.,.,.,.,.,
O=[N+]([O-])c1ccc(Cl)c([N+](=O)[O-])c1,-1,-3,5,2,1,.,
O=C(CSC1c2ccccc2-c2ccccc21)NN=Cc1ccccc1,3,.,.,.,.,.,
O=C1C(=O)c2ccccc2-c2ccccc21,87*,85*,1,3,-1,101*,ATG4B confirm=27;PLA2 ctr=-5
O=Cc1cn(Cc2c(F)cccc2Cl)nc1-c1ccccc1,6,23,4,-2,-1,.,
N#Cc1ccc2nc(-c3ccc(CN4CCC(n5c(=O)[nH]c6ccccc65)CC4)cc3)c(-c3ccccc3)nc2c1,.,.,5,43*,.,.,NadD inh conf=26
O=[N+]([O-])c1cc(O)c(O)c([N+](=O)[O-])c1,9,-2,0,0,-12,.,
CN1/C(=C\C=C2C(=O)NC(=O)NC2=O)C(C)(C)c2ccccc21,39*,-4,-36,5,0,6,
CCOC(=O)C(O)(c1ccc(NC(=O)c2ccc(Cl)c(Cl)c2)cc1)C(F)(F)F (stereo unspecified),4,-11,0,6,11*,.,
Cc1cc(/C=C2\C(=O)NC(=O)N(c3ccc(Cl)cc3)C2=O)c(C)n1-c1sc2c(c1C#N)CCCC2,6,43*,-16,47*,2,.,ATG4B confirm=63*;PLA2 ctr=19
Cc1cc(/C=C2\C(=O)NC(=O)N(c3cccc(F)c3)C2=O)c(C)n1-c1ccc(C(=O)O)c(Cl)c1,7,-4,-2,-3,0,.,
Cc1cccc(NP(=O)(Oc2ccccc2)Oc2ccccc2)c1C,4,16,1,-12,-1,.,
CC(=O)c1ccc2c(c1)C1C(Cl)C(Sc3ccccc3[N+](=O)[O-])CC1C(c1ccccc1)N2 (stereo unspecified),3,0,-3,37*,-1,.,NadD inh conf=20
CNC(=O)ON=C(C)Cc1nnn(-c2cc(C)on2)n1,1,.,.,.,.,.,
Cc1cc(N(CCCl)CCCl)ccc1C=NNC(=O)c1ccco1,-63,.,.,.,.,.,
CC(C)(C)N1C(=O)NC(=O)/C(=C\c2ccc3c(c2)CCN3CCCCl)C1=O,64*,5,-26,10,0,1,
Cn1c(O)c(C(=O)c2ccccc2)c(=O)n(C)c1=O,42*,-2,2,-1,0,7,
SMILES,UCH37 inh,ATG4B inh,SENP1 FRET inh,NadD inh,NR3A LBD binder,UCH37 reconfirm,others
Cc1cccc(C)c1-n1nnnc1C(c1cccc2ccccc12)N1CCC(n2c(=O)[nH]c3ccccc32)CC1 (stereo unspecified),.,.,3,38*,.,.,NadD inh conf=-3
Cc1cccc(-n2c(O)c(/C=N/Nc3nc4c(c(=O)n(C)c(=O)n4C)n3C)c(=O)[nH]c2=S)c1,27*,-8,-50,5,-4,22,
O=C1NC(=O)C(Nc2ccc(Cl)c(Cl)c2)C(=O)N1,59*,4,-2,-4,2,-2,
CN1CCN(c2ccc([N+](=O)[O-])c3no[n+]([O-])c23)CC1,42*,12,84*,0,-1,29,
C/C(=N\N1CCCCC1c1cccnc1)c1c(O)n(C2CCCCC2)c(=S)[nH]c1=O (stereo unspecified),5,43*,-15,19,-7,.,PLA2 ctr=37
O=P(C(=NO)N1CCCCC1)(N1CCOCC1)N1CCOCC1,4,.,.,.,.,.,
C/C(=N\NC(=O)c1ccccc1Cl)c1c(O)n(C2CCCCC2)c(=O)[nH]c1=O,14,-6,-1,5,-1,.,
O=C(O)C(O)(c1ccccc1)C1CCCCC1 (stereo unspecified),1,-4,-1,2,-1,.,
CC1=N/C(=C\c2ccc([N+](=O)[O-])cc2)C(=O)N1c1ccc(Cl)cc1,7,-13,6,10,-1,.,
C=C(C)C(Cc1c(OC)ccc(C(=O)/C=C/c2ccc(O)cc2)c1O)OO (stereo unspecified),49*,-40,16,3,24*,19,
Cc1ccc2c(c1)CC1(CN2C)C(=O)NC(=O)N(CCC2=CCCCC2)C1=O (stereo unspecified),35*,-3,-17,1,-1,20,
Cc1cccc2nc(-c3ccccc3)c(-c3ccc(CN4CCC(n5c(=O)[nH]c6ccccc65)CC4)cc3)nc12,.,.,-2,45*,.,.,NadD inh conf=26
COC(=O)C1=C(c2cccc(C#N)c2)C[C@@H]2CC[C@H]1N2C(=O)NCCOc1ccccc1Cl,46*,0,2,2,0,7,
